Screening results (PubChem)
NR2E3 ag-1: NR2E3 (human) agonism. GST-NR2E3/biotin-RetCOR TR-FRET, 1536-well. 320,000 tested, 0.12% active. Q9Y5X4. inhibition of corepressor binding, % at 4.78 µM;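 active = percent inhibition above the cutoff of mean plus 3 SD of all tested compounds, set per screening campaign, cut at about 20% in these data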;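 note: 0% = DMSO wells and 100% = biotin wells as full block of FRET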
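Test system: GST-NR2E3 and biotin-RetCOR proteins | Quantity: 1.35 nM GST-tagged NR2E3 final | Medium: Tris pH 7.5 | Also added: 7 nM biotin-RetCOR | Dosing: Compound at 4.8 µM, single dose | Timing: 5 h at 4 °C | Detection: Time-resolved FRET | Read-out basis: Percent inhibition | Benchmarks: Biotin wells as high control, 0.6% DMSO wells as low control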
PG9 Ab binder: PG9 antibody binding by small molecule. inhibition, % at 6.7 µM. AID 624416. TR-FRET gp120-PG9 antibody binding. 360,000 tested, 0.43% active; in the data active = inhibition above about 8.5%
GalR3 antag: antagonists of human GalR3; O60755; HEK293 GalR3-CNG cAMP membrane potential fluorescence; galR3 body fused to GalR1 C-terminus; inhibition, % at 3 µM; 360,000 tested, 0.44% active;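 active = inhibition above the screen-wide average plus 3 SD, cut at about 13% in these data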;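 note: forskolin and galanin both at EC90 stimulate the cells; cAMP rise reported by CNG channel membrane potential dye signal; 0% = forskolin plus galanin with DMSO and 100% = forskolin alone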
Target sequence (O60755 1-299 limits assumed): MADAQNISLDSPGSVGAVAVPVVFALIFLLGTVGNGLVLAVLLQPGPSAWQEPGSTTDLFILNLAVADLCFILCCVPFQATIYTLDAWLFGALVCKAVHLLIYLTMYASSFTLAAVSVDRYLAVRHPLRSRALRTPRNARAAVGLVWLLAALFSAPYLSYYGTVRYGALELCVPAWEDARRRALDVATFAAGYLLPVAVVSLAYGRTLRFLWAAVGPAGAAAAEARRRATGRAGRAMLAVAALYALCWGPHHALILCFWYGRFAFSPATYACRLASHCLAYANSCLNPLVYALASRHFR
NR1D1 modulator: modulates human Rev-erb alpha binding to DNA. P20393. Rev-erbα–FITC-DNA binding, fluorescence polarization, 90 min. activity, % at 10 µM. 370,000 tested, 0.79% active. AID 1259318;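 active = activity above about 14%, limit read from the data; passing the limit was not always enough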;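 note: 0% = DMSO wells with 35 nM protein and 100% = DMSO wells with 750 nM protein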
NR2E3 ag-2: human photoreceptor-specific nuclear receptor agonism; CHO-S Gal4-NCOR/VP16-NR2E3 two-hybrid, luciferase; AID 602229; inhibition of corepressor binding, % at 3.98 µM; 360,000 tested, 0.35% active;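 active = inhibition above the mean of all tested compounds plus 3 SD, cut at about 70% in these data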;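 note: 0% = DMSO with NR2E3 transfected cells and 100% = cells lacking NR2E3 construct; higher means lower luciferase signal from less NR2E3 corepressor binding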
NR1D1 mod conf: confirmation of modulators of human Rev-erb alpha DNA binding | shares compounds with NR1D1 modulator | Rev-erb alpha FITC-DNA binding, fluorescence polarization, 90 min | activation, % at 25 µM | 3,000 tested, 61% active | AID 1259319;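 active = activation at or above a set limit, or at least 3 SD above the negative control mean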;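 note: 0% = 35 nM protein with DMSO and 100% = 750 nM protein high control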
RORg DNA counter: counter-screen for Rev-erb alpha modulators: RORgamma DNA binding. shares compounds with NR1D1 modulator. AID 1259320. IC50, µM. purified RORgamma protein-FITC-DNA binding, fluorescence polarization. 910 tested, 8% active;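 active = Compounds whose fitted half-maximal concentration for disrupting protein-DNA binding is below 10 micromolar; the record names Rev-erb in its text, so the target is in doubt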
An asterisk follows results filed as active; / = no result shown. An excerpt weighted towards active compounds, which were near 1.8% of everything screened.

SMILES	NR2E3 ag-1	PG9 Ab binder	GalR3 antag	NR1D1 modulator	NR2E3 ag-2	NR1D1 mod conf	others
OCCNc1nc(-c2ccccc2)c2cc(Br)ccc2n1	2	0	0	-7	-17	/
CCN(CC)S(=O)(=O)c1cccc(C(=O)OCC(=O)c2ccc3c(c2)NC(=O)CO3)c1	0	1	0	3	13	/
CSc1nc2c([nH]1)c(=S)n(C)c(=O)n2C	/	-4	-3	-4	33	/
Cc1ccccc1Cn1cc(NC(=O)c2cc(-c3cccs3)on2)cn1	0	5	-10	20*	-5	5
COc1ccccc1NC(=O)c1sc2nc(Cc3ccccc3)cc(C(F)(F)F)c2c1N	2	/	/	45*	-9	63*	RORg DNA counter=>40
COC(=O)[C@H](CC(C)C)N(CCCc1cn(Cc2ccc(C)cc2)nn1)S(=O)(=O)c1ccccc1Br	/	/	/	0	/	/
O=C1OC2(c3ccc(O)cc3Oc3cc(O)ccc32)c2ccccc21	/	/	/	691*	/	596*
O=C(Nc1ccccc1Cl)N1CCCN(c2nc(-c3ccccc3)ns2)CC1	1	0	-5	-6	9	/
C=CCn1c(SCc2nc3ccccc3c(=O)[nH]2)nnc1-c1cc2cc(Cl)ccc2o1	1	-1	-3	26*	-7	30*
COc1nc2ccc(C)cc2cc1-c1noc(-c2cccnc2)n1	0	-2	0	35*	-24	7
Cc1cc(Nc2ccc(Cl)cc2)nc(-c2ccccc2O)n1	/	-2	-8	29*	-27	-2
CC(=O)Nc1ccc2c(COC(=O)CC3Sc4ccccc4NC3=O)cc(=O)oc2c1 (stereo unspecified)	2	-3	-9	53*	-8	26*
COC(=O)[C@]12CCCCC=C1N(Cc1ccc(OC)cc1)C(=O)[C@@H]2CC(=O)NCC1CCCCC1	/	/	/	8	/	/
Cc1n[nH]c(C)c1CCNC(=O)C1CCC(=O)N(Cc2ccccc2F)C1 (stereo unspecified)	-1	0	-3	17*	3	0
Cc1ccc(NC(=S)NC(=O)c2ccccc2)cc1NC(=S)NC(=O)c1ccccc1	/	6	-11	21*	-16	1
CC(=O)Nc1cc(C)nn1-c1nc(C)cc(C)n1	0	0	1	2	-6	/
O=C1C2C3C=CC(C3)C2C(=O)N1c1cccc(-c2nc3ccccc3o2)c1 (stereo unspecified)	1	1	1	29*	-5	12
O=C(OCc1nnc(-c2ccccc2)o1)c1cn(-c2ccccc2)nc1-c1ccccc1	-1	0	-1	2	7	/
N#Cc1cnc2cc(-c3ccccc3)nn2c1N	0	-2	-5	27*	-30	32*	RORg DNA counter=>40
O=C(N/N=C/C1CC=CCC1)c1ccc(O)cc1O (stereo unspecified)	1	0	-5	-2	-16	/
COC(=O)[C@]12C[C@H](CC(=O)N3CCCCC3)C(=O)N(CCc3ccc(OC)c(OC)c3)C1=C[C@H](C(C)C)O[C@@H]2C1CC1	/	/	/	2	/	/
CCc1nnc2sc(-c3ccc(NC(=O)CSc4ccc(Cl)cc4)cc3)nn12	1	0	-2	32*	-14	21*
Cc1cc(Br)cn2c(Cc3ccccc3)c(-c3cccc(Cl)c3)nc12	/	5	-2	19*	-29	16*
C[C@H]1Cn2nnc(-c3ccccc3)c2Cn2c3ccccc3c(=O)n21	/	/	/	0	/	/
COc1ccc2c(c1)CCCN2C(=O)C1CCCN(S(=O)(=O)c2c(C(C)C)cc(C(C)C)cc2C(C)C)C1 (stereo unspecified)	/	/	/	13	/	/
SMILES	NR2E3 ag-1	PG9 Ab binder	GalR3 antag	NR1D1 modulator	NR2E3 ag-2	NR1D1 mod conf	others
CCCC/C=C1/[C@H](c2ccccc2)N(C)C2=N[C@@H](c3ccccc3)CC(=O)N21	/	/	/	3	/	/
O=S(=O)(NCCc1csc(-c2cccnc2)n1)c1cccs1	-3	0	/	24*	-38	-5
N#Cc1c(N2CCOCC2)nsc1-c1ccc(C(F)(F)F)cc1	2	5	2	22*	-28	16
COCCCNC(=O)Cn1nc(Cc2ccncc2)c2ccccc2c1=O	/	/	/	1	/	/
CO[C@H]1/C=C/O[C@@]2(C)Oc3c(C)c(O)c4c(O)c(c(C=NN5CCN(C)CC5)c(O)c4c3C2=O)NC(=O)/C(C)=C\C=C\C(C)[C@H](O)[C@@H](C)[C@@H](O)[C@@H](C)[C@@H](OC(C)=O)[C@@H]1C (stereo partly specified)	/	/	/	-2	/	/
Cc1ccc(Cc2c(-c3ccc(Br)cc3)nc3ccc(Br)cn23)cc1	/	4	-6	24*	-26	22*
COc1ccccc1NC(=O)c1sc2ncn(CC(=O)N3CCC(C)CC3)c(=O)c2c1C	-3	1	-7	16	-11	/
CC(C)(C)NC(=O)Cn1c(=O)c(=O)n(Cc2ccccc2)c2ccc(Cl)cc21	-5	0	-10	-2	-8	/
O=[N+]([O-])c1ccc(Nc2ccccc2)c2nonc12	-3	-5	-10	19	9	/
CC(=O)N1CCCN(C(=O)C2CCN(c3ncnc4c3sc3cccc(F)c34)CC2)CC1	/	/	/	6	/	/
N#Cc1ccc(Oc2ccc(-c3cnc4ccccc4n3)cc2)cc1C#N	-3	0	1	51*	-29	30*
CCOC(=O)[C@@]12CCCC3=C1N(CCC3)C(=O)[C@H]2CC(=O)NCc1cccc2ccccc12	/	/	/	-1	/	/
COc1cc2c(C)nc3c(c(C)nn3-c3ccccc3)c2cc1OC	2	-1	-5	21*	-26	-3
COC(=O)[C@H](C(C)C)N1Cc2nnn(Cc3ccc(C)cc3)c2-c2cc(F)ccc2S1(=O)=O	/	/	/	0	/	/
CCc1cc(Cl)c(OC)c(C(=O)NC[C@H]2CCCN2CC)c1O	/	/	/	5	/	/
Cc1ccc(Cc2c(-c3ccc(Br)cc3)nc3ccc(Cl)cn23)cc1	/	1	-7	-2	-38	/
Cc1onc(C(=O)N2CCN(C(c3ccc(F)cc3)c3ccc(F)cc3)CC2)c1[N+](=O)[O-]	/	/	/	5	/	/
Cc1ccc(C)c(OCCC(=O)NCCc2ccc(Cl)cc2)c1	0	4	-3	23*	6	27*
CN(CC(=O)Nc1ccc(F)c(F)c1F)C(=O)CCc1nc2sc3c(c2c(=O)[nH]1)CCCC3	-2	0	3	19*	1	17
Cc1cc(=O)oc2cc(OCC(=O)Nc3ccc(F)cc3F)ccc12	/	1	-3	21*	-19	-1
CC(=O)O[C@H]1CC2CCC3C(CC[C@@]4(C)C3C[C@H]([N+]3(C)CCCCC3)[C@@H]4OC(C)=O)[C@@]2(C)C[C@@H]1N1CCCCC1 (stereo partly specified)	/	/	/	-2	/	/
NC(=O)c1ccc(NC(=O)c2ccc(CN3CCOCC3)cc2)cc1	4	1	-3	5	2	/
